Values after ≈ are worked out from the molar mass of the structure shown. Active and inactive are the calls of the source. The rule behind the calls is not given here.
Tests used:
[1] = Half-life in female CD-1 mouse at 11 mg/kg, iv measured after 12 hrs by LC-MS/MS analysis; assay type: ADME, organism-based; conditions: in vivo
Outline: (§1)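 Female CD-1 mice (n = 3/group) received one bolus of 11 mg/kg (actual dose; 10 mg/kg intended) IV or PO. Plasma was sampled at six time points over 12 h, and brain homogenate was taken at the 12 h end point. […] Mean ± SD.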

[2] = Kinetic solubility of compound at pH 7.4 incubated for 24 hrs by HPLC analysis; assay type: physicochemical; conditions: buffer, pH 7.4, read-out: Kinetic_solubility
[3] = Drug concentration in female CD-1 mouse plasma at 11 mg/kg, po measured after 12 hrs by LC-MS/MS analysis; assay type: ADME, organism-based; outline: as §1
[4] = Drug concentration in female CD-1 mouse plasma at 11 mg/kg, po measured after 0.5 hrs by LC-MS/MS analysis; assay type: ADME, organism-based; outline: as §1
[5] = Drug concentration in female CD-1 mouse brain at 11 mg/kg, iv measured after 12 hrs by LC-MS/MS analysis; assay type: ADME, organism-based; conditions: read-out: Ct; outline: as §1
Naegleria fowleri [6] = assay: Anti-ameobic activity against Naegleria fowleri Nf69 (ATCC 30215) trophozoites assessed as inhibition of amoeba growth incubated for 48 hrs by CellTiter-Glo assay; assay type: functional, organism-based; conditions: Naegleria fowleri, Nf69 (ATCC 30215), 48 h
Outline: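 Axenic Nf69 trophozoites were seeded at 1 × 10^4 cells/mL in Nelson's complete medium with 10% heat-inactivated FBS. Compound was added at 20 to 0.375 μM (lower ranges for very potent compounds), with vehicle controls, for 48 h at 37 °C and 5% CO2. CellTiter-Glo luminescence gave % growth inhibition versus controls, and triplicate means were fitted to dose–response curves for EC50.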

[7] = Half-life in female CD-1 mouse at 11 mg/kg, po measured after 12 hrs by LC-MS/MS analysis; assay type: ADME, organism-based; conditions: in vivo; outline: as §1
[8] = AUCinfinity in female CD-1 mouse at 11 mg/kg, po measured after 12 hrs by LC-MS/MS analysis; assay type: ADME, organism-based; conditions: in vivo; outline: as §1
Naegleria fowleri [9] = assay: Anti-ameobic activity against Naegleria fowleri Nf69 (ATCC 30215) trophozoites infected in female CD-1 mouse model assessed as reduction in infection at 11 mg/kg, ip pre-infected for 48 hrs from day 0 followed by twice daily compound administration from day 2 to day 6 and […]; assay type: functional, organism-based; conditions: time 6.0 day
[10] = Drug concentration in female CD-1 mouse plasma at 11 mg/kg, po measured after 4 hrs by LC-MS/MS analysis; assay type: ADME, organism-based; outline: as §1
Naegleria fowleri [11] = assay: Anti-ameobic activity against Naegleria fowleri TY (ATCC 30107) trophozoites assessed as inhibition of amoeba growth incubated for 48 hrs by CellTiter-Glo assay; assay type: functional, organism-based
Outline: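 TY strain (ATCC 30107) trophozoites, seeded at 1 × 10^4 cells/mL, were exposed 48 h (37 °C, 5% CO2) to vehicle or compound, with concentrations initially 20 to 0.375 μM. CellTiter-Glo luminescence gave % growth inhibition versus controls. EC50 was fit from triplicate runs (n = 3, ± SEM).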

[12] = Toxicity in female CD-1 mouse infected with Naegleria fowleri Nf69 (ATCC 30215) trophozoites assessed as adverse effect at 50 mg/kg, ip pre-infected for 48 hrs from day 0 followed by single bolus compound administration from day 2 to day 6 and measured on day 14 post-infection; assay type: organism-based; conditions: in vivo, 312 h, time 13 day
[13] = Drug concentration in female CD-1 mouse plasma at 44 mg/kg, ip measured after 2 hrs by LC-MS/MS analysis; assay type: ADME, organism-based
Outline: (§2)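 Female CD-1 mice (n = 3/group) received one intraperitoneal bolus of 44 mg/kg (actual dose; 50 mg/kg intended). Plasma was sampled at 2 and 4 h and brain homogenate at 4 h. Brain-to-plasma ratio = brain over plasma concentration at 4 h. Mean ± SD.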

[14] = Drug concentration in female CD-1 mouse plasma at 11 mg/kg, po measured after 8 hrs by LC-MS/MS analysis; assay type: ADME, organism-based; outline: as §1
[15] = Drug concentration in female CD-1 mouse plasma at 11 mg/kg, iv measured after 12 hrs by LC-MS/MS analysis; assay type: ADME, organism-based; outline: as §1
[16] = Drug concentration in CD-1 mouse brain infected with Naegleria fowleri Nf69 (ATCC 30215) trophozoites assessed as adverse effect at 50 mg/kg, ip pre-infected for 48 hrs from day 0 followed by single bolus compound administration from day 2 to day 6 and measured on day 14 post-infection; assay type: ADME, organism-based; conditions: time 13 day, read-out: Ct
[17] = Drug concentration in female CD-1 mouse brain at 11 mg/kg, po measured after 12 hrs by LC-MS/MS analysis; assay type: ADME, organism-based; conditions: read-out: Ct; outline: as §1
Naegleria fowleri [18] = assay: Anti-ameobic activity against Naegleria fowleri Nf69 (ATCC 30215) trophozoites infected in female CD-1 mouse model assessed as median survival day at 11 mg/kg, ip pre-infected for 48 hrs from day 0 followed by twice daily compound administration from day 2 to day 6 and measured on day 14 post-infection (reference value: 5.4 day ); assay type: functional; conditions: time 13 day
Outline: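 Female CD-1 mice (n = 6/group) were infected intranasally with Nf69 trophozoites on day 0. After a 48 h establishment period, they received IP dosing at 11 mg/kg twice daily for 5 days. Infected controls received vehicle only. The study lasted 14 days, with Kaplan–Meier survival, and the brains of survivors were cultured for viable amoeba.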

[19] = Ratio of drug concentration in female CD-1 mouse brain to plasma at 44 mg/kg, ip measured after 4 hrs by LC-MS/MS analysis; assay type: ADME, organism-based; outline: as §2
[20] = Drug concentration in female CD-1 mouse plasma at 11 mg/kg, iv measured after 8 hrs by LC-MS/MS analysis; assay type: ADME, organism-based; outline: as §1
[21] = Drug concentration in female CD-1 mouse brain at 44 mg/kg, ip measured after 4 hrs by LC-MS/MS analysis; assay type: ADME, organism-based; conditions: read-out: Ct; outline: as §2
[22] = Metabolic stability in CD-1 mouse liver microsomes assessed as half-life incubated for 60 mins by LC-MS/MS analysis; assay type: ADME, Microsome; conditions: 1 h
Outline: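 Half-life measured in CD-1 mouse liver microsomes with NADPH over a 60 min exposure.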

[23] = AUCinfinity in female CD-1 mouse at 11 mg/kg, iv measured after 12 hrs by LC-MS/MS analysis; assay type: ADME, organism-based; conditions: in vivo; outline: as §1
SH-SY5Y = assay: Cytotoxicity against human SH-SY5Y cells assessed as reduction in cell viability incubated for 72 hrs by CellTiter-Glo assay; assay type: toxicity, cell-based; conditions: sh-sy5y, 72 h
Outline: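 SH-SY5Y cells at 2000 per well attached overnight at 37 °C. Compound from 20 mM DMSO stocks was added in triplicate as a dose series starting at 20 μM, with doxorubicin as positive control.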

[24] = Drug concentration in female CD-1 mouse plasma at 11 mg/kg, iv measured after 2 hrs by LC-MS/MS analysis; assay type: ADME, organism-based; outline: as §1
[25] = Protein binding in CD-1 mouse plasma incubated for 4 hrs by equilibrium dialysis based LC-MS/MS analysis; assay type: ADME, cell-free; conditions: mouse, 4 h
[26] = Oral bioavailability in female CD-1 mouse at 11 mg/kg measured after 12 hrs by LC-MS/MS analysis; assay type: ADME, organism-based; conditions: in vivo; outline: as §1
[27] = Drug concentration in female CD-1 mouse plasma at 11 mg/kg, iv measured after 4 hrs by LC-MS/MS analysis; assay type: ADME, organism-based; outline: as §1
[28] = Volume of distribution in female CD-1 mouse at 11 mg/kg, iv measured after 12 hrs by LC-MS/MS analysis; assay type: ADME, organism-based; conditions: in vivo; outline: as §1
[29] = Drug concentration in female CD-1 mouse plasma at 11 mg/kg, po measured after 2 hrs by LC-MS/MS analysis; assay type: ADME, organism-based; outline: as §1
[30] = Selectivity index, ratio of CC50 for cytotoxicity against human SH-SY5Y cells to EC50 for anti-amoebic activity against Naegleria fowleri Nf69 (ATCC 30215) assessed as inhibition of amoeba growth; assay type: toxicity, cell-based; conditions: SH-SY5Y cells, read-out: Ratio CC50/EC50
[31] = Drug concentration in female CD-1 mouse plasma at 11 mg/kg, iv measured after 0.5 hrs by LC-MS/MS analysis; assay type: ADME, organism-based; outline: as §1
[32] = Metabolic stability in human liver microsomes assessed as half-life; assay type: ADME, Microsome

`COc1cc2nc3n(c(=O)c2cc1Cl)CC[C@H]1[C@H]3CCCN1CC1COC1` showed a t1/2 [1] of 1 h, a solubility kinetic at 24 h [2] of 23.9 µM (≈ 9.32 µg/mL) and a concentration at 12 h [3] of 2 ng/mL. For the same molecule, the concentration at 0.5 h [4] was 469 ng/mL, the concentration at 12 h [5] was 13.3 ng/g and the EC50 (Naegleria fowleri [6]) was 12 nM. The t1/2 [7] was 1.1 h, the AUC [8] was 1920 ng·h/mL and the Activity (Naegleria fowleri [9]) was “inactive”. The concentration at 4 h [10] was 254 ng/mL, the EC50 (Naegleria fowleri [11]) was 14 nM and the Activity [12] was “Non-Toxic”. It also gave a concentration at 2 h [13] of 3850 ng/mL, a concentration at 8 h [14] of 21.1 ng/mL and a concentration at 12 h [15] of 2.6 ng/mL. The concentration at 312 h [16] was about 20 µM, the concentration at 12 h [17] was 10.4 ng/g and the MSD (Naegleria fowleri [18]) was 6.1 days. It also gave a BPR [19] of 4.7, a concentration at 8 h [20] of 18.1 ng/mL and a concentration at 4 h [21] of 9090 ng/g. The t1/2 [22] was 48.2 min, the AUC [23] was 5010 ng·h/mL and the CC50 (SH-SY5Y) was 2300 nM. The concentration at 2 h [24] was 882 ng/mL, the PPB [25] was 74% and the F [26] was 38%. For the same molecule, the concentration at 4 h [27] was 281 ng/mL, the Vd [28] was 3.7 L/kg and the concentration at 2 h [29] was 459 ng/mL. It also gave a selectivity ratio [30] of 192, a concentration at 0.5 h [31] of 2110 ng/mL and a t1/2 [32] of 92.7 min.
